# Laboratory results reported in article PMC7111685 (Phytochemistry, 2015).
# What was measured:
# Cytotoxicity assay = assay type: cell-based; conditions: African green monkey, Vero cells
# How it was run: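 Vero cells grown in DMEM with 10% FBS and penicillin/streptomycin, plated at 1 × 10^5 cells/well and grown 24 h. Exposed 48 h to various concentrations of test compound, final DMSO under 0.05% (v/v). MTT solution (2 mg/mL) added for 4 h, supernatant removed, formazan dissolved in DMSO, absorbance read at 550 nm. Viability expressed relative to control wells; CC50 by regression analysis.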
# [1] = tested on: porcine epidemic diarrhea virus (PEDV); experiment: Cytopathic effect; assay type: cell-based
# How it was run: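 Vero cells (DMEM, 10% FBS, penicillin/streptomycin) seeded at 1 × 10^5 cells/well and PBS-washed a day later. Near-confluent monolayers were inoculated with PEDV at 0.01 MOI for 2 h, then given DMEM with various concentrations of test compound. After 72 h at 37 °C, 5% CO2, MTT solution (2 mg/mL) was added for 4 h. EC50 came from regression analysis; SI = CC50/EC50.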
structure (smiles),measurement,setting,value
"O=c1cnn([C@@H]2O[C@H](CO)[C@@H](O)[C@H]2O)c(=O)[nH]1 [Compound 6-Azauridine, 6-Azauridine]",CC50 at 48 h,Cytotoxicity assay,44.5 ± 6.11 µM
same,EC50,"[1]; Porcine epidemic diarrhea virus, Vero, 72 h",5.58 ± 0.53 µM
same,SI,"[1]; selective index, SI = CC50/EC50",7.98 ± 0.37
